Assay [1] has as its system Escherichia coli. Briefly: Binding affinity to Escherichia coli negative supercoiled pBR322 DNA at 10 uM after 12 hrs by ethidium bromide staining based agarose gel electrophoresis. In short, it runs like this: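 Negatively supercoiled pBR322 (400 ng) in TE buffer pH 8.0 was incubated with compound at 10 μM for 12 h at room temperature. Loading buffer with sarkosyl was added. Samples were run on 1% agarose at 6 V/cm for 2.5 h in TAE pH 8.5, stained with ethidium bromide and photographed under UV.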

Assay [2] has as its system MRC5. Briefly: Antiproliferative activity against human MRC5 cells after 72 hrs by XTT assay. Type of assay: cell-based. To be noted: MRC5, 72 h. The method in brief:
(§1)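 Cells kept as monolayers in DMEM with 10% FBS, penicillin, streptomycin and amphotericin at 37°C, 5% CO2. Seeded at 5 x 10³ cells/well and exposed to compound for 72 h in medium with 10% FBS. XTT plus electron-coupling reagent added, 4 h at 37°C, absorbance read at 492 nm. Percent of control growth uses mean absorbance (n = 3). The 50% value is taken from the linear portion of the curve.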
(Formazan colour is commonly taken as a measure of viable cells.)

Assay [3] deals with DNA topoisomerase 2-alpha (Homo sapiens) (UniProt P11388). Briefly: Inhibition of human DNA topoisomerase 2-mediated relaxation of supercoiled pBR322 DNA at 100 uM after 30 mins by ethidium bromide staining based agarose gel electrophoresis. The method in brief:
(§2)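 Human topo I or topo II (2 units) was reacted with 0.2 μg supercoiled pBR322 in 20 μl Tris-HCl pH 7.5 containing KCl, DTT, EDTA, MgCl2 and BSA, with DMSO held at 0.5%, for 30 min at 37°C. The reaction was stopped with SDS. Samples were run on 1% agarose in Tris-acetate/EDTA at 1.5 V/cm for 2-3 h and stained with ethidium bromide. Relaxation was quantified by densitometry of the supercoiled band area.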

The subject of assay [4] is MRC5. Briefly: Selectivity index, ratio of IC50 for human MRC5 cells to IC50 for human PC3 cells. The format is functional.
Assay [5] is described as follows: Antiproliferative activity against human H1299 cells after 72 hrs by XTT assay. The format is functional, cell-based. To be noted: NCI-H1299, 72 h. The method in brief:
as §1

Assay [6] deals with T1, DNA topoisomerase 1 (Homo sapiens) (UniProt P11387).
T1 sequence (whole entry): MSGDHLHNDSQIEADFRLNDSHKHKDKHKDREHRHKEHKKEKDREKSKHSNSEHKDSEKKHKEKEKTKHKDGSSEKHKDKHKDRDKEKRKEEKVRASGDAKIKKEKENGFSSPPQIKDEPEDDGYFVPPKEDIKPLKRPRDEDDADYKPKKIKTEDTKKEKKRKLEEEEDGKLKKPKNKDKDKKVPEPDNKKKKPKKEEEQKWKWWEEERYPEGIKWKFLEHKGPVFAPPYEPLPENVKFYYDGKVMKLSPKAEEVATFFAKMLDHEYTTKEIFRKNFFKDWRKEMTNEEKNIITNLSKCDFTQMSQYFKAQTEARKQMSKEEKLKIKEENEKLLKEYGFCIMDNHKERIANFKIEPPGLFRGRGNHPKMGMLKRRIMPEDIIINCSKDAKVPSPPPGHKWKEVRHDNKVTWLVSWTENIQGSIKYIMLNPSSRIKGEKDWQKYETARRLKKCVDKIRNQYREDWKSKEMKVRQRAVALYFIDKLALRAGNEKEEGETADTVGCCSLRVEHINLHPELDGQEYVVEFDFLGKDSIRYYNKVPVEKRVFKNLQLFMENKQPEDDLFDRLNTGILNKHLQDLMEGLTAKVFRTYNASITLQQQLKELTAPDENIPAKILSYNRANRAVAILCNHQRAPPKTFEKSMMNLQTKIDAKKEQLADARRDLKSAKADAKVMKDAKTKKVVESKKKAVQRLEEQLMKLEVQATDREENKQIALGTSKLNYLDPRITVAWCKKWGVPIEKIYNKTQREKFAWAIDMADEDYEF
Briefly: Inhibition of human DNA topoisomerase 1-mediated relaxation of supercoiled pBR322 DNA at 10 uM after 30 mins by ethidium bromide staining based agarose gel electrophoresis. The method in brief: as §2

For assay [7], the system named is MDA-MB-231. Briefly: Antiproliferative activity against human MDA-MB-231 cells after 72 hrs by XTT assay. The format is functional, cell-based. To be noted: MDA-MB-231, 72 h. In short, it runs like this:
as §1

Assay [8] concerns the target DNA topoisomerase 2-alpha (Homo sapiens) (UniProt P11388). Briefly: Inhibition of human DNA topoisomerase 2-mediated relaxation of supercoiled pBR322 DNA at 10 uM after 30 mins by ethidium bromide staining based agarose gel electrophoresis. In short, it runs like this:
as §2

The nature of assay [9]: Antiproliferative activity against human HuH7 cells after 72 hrs by XTT assay. Type of assay: functional, cell-based. To be noted: Huh-7, 72 h. In short, it runs like this: as §1
Assay [10] can be described thus: Antiproliferative activity against human PC3 cells after 72 hrs by XTT assay. To be noted: PC-3, 72 h. The format is functional, cell-based. The method in brief: as §1
Assay [11] has as its system MRC5. Briefly: Selectivity index, ratio of IC50 for human MRC5 cells to IC50 for human MDA-MB-231 cells. The format is functional.
A short description of assay [12]: Selectivity index, ratio of IC50 for human MRC5 cells to IC50 for human H1299 cells. The format is functional.
Assay [13] has as its target T1, DNA topoisomerase 1 (Homo sapiens). Briefly: Inhibition of human DNA topoisomerase 1-mediated relaxation of supercoiled pBR322 DNA at 100 uM after 30 mins by ethidium bromide staining based agarose gel electrophoresis. In short, it runs like this:
as §2

In assay [14] the test system is Huh-7. Briefly: Selectivity index, ratio of IC50 for human MRC5 cells to IC50 for human HuH7 cells. Type of assay: functional.

Structures are written as SMILES. Active and inactive are the calls of the source. The rule behind the calls is not given here.

Chain of DNA topoisomerase 2-alpha (Homo sapiens) (P11388 whole entry): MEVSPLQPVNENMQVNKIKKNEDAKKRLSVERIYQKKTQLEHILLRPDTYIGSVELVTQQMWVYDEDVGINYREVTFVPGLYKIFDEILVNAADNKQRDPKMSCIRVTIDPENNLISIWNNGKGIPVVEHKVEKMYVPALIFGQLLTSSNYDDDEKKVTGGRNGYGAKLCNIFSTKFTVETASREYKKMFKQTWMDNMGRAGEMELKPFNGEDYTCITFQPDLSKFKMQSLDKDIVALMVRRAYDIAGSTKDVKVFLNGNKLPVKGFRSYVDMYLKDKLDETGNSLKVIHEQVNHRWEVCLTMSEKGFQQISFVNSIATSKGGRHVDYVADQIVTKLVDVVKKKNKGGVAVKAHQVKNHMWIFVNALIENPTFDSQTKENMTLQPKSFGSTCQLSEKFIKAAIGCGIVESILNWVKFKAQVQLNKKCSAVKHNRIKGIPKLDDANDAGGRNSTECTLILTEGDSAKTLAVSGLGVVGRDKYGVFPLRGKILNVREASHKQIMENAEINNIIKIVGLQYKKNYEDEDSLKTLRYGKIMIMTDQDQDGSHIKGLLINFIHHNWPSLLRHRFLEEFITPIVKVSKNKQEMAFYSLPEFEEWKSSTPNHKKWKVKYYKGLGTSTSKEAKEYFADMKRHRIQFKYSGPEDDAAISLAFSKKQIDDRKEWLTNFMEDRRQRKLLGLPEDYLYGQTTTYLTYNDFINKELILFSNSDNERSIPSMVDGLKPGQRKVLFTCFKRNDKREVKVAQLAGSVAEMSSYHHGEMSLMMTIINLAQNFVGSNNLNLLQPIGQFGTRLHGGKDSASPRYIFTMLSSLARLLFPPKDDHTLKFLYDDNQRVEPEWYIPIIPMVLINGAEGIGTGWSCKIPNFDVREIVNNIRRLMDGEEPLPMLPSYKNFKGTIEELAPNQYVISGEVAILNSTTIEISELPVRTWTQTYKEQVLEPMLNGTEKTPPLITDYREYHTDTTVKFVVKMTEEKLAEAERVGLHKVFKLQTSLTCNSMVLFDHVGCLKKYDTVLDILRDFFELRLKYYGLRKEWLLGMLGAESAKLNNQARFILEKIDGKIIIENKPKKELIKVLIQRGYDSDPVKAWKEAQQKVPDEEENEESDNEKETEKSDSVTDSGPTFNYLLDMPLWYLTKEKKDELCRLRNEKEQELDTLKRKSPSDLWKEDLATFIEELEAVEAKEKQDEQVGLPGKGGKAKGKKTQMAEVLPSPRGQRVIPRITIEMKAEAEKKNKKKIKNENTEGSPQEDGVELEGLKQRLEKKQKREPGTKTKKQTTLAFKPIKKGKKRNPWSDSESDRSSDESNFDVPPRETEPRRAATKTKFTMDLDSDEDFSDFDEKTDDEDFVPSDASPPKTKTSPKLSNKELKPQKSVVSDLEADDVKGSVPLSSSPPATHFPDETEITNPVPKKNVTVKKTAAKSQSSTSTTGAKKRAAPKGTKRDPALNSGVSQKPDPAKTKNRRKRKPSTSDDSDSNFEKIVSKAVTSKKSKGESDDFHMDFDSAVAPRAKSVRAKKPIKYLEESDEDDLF

With `Cl.c1ccc2c(c1)/C(=N\OCCN1CCCC1)c1nc3ccccc3nc1-2`, the outcome in assay [1] was inactive. In addition, the IC50 was found to be 17.7 µM in assay [2]; 7.03 µM in assay [5]; 4.92 µM in [7]; 6.46 µM in assay [9]; 8.51 µM in assay [10]. Also, in [3], the “inhibition call (active/not active)” value is “Active”. Besides, the “Ratio IC50” value in assay [4] stood at 2.07; in [11], 3.59; in assay [12], 2.51; in assay [14], 2.73. Moreover, the inhibition entry in assay [6] was “Active”. Besides, the “topoisomerase 2 inhibition (active/not active)” value in [8] is “inactive”. For the same compound, the “topoisomerase 1 inhibition (active/inactive)” value in assay [13] is “Active”.

As for `CN(C)CCCO/N=C1\c2ccccc2-c2nc3c(CN4CCCC4)cccc3nc21.Cl`, the result in [1] was Active. Besides, the IC50 in assay [2] amounted to 0.9 µM; in [5], 0.92 µM; in [7] it was 0.68 µM; in assay [9], 0.32 µM; in [10], 0.78 µM. Besides, the “inhibition call (active/not active)” value in assay [3] is “Active”. The “Ratio IC50” value is 1.15 in assay [4], 1.32 in [11], 0.98 in assay [12] and 2.81 in assay [14]. For the same compound, in assay [6], the inhibition result is “Active”. For the same compound, in assay [8], the “topoisomerase 2 inhibition (active/not active)” value was “inactive”. For the same compound, the “topoisomerase 1 inhibition (active/inactive)” value in assay [13] was “Active”.

Regarding `CN(C)CCCO/N=C1\c2ccccc2-c2nc3ccccc3nc21.Cl`, in assay [1], the result was inactive. The IC50 in assay [2] was 19.9 µM; in [5] it was 7.19 µM; in [7], 7.01 µM; in assay [9], 5.38 µM; in assay [10] it was 8.63 µM. Besides, the “inhibition call (active/not active)” value in assay [3] was “Active”. Further, the “Ratio IC50” value in [4] came to 2.3; in [11], 2.83; in assay [12], 2.76; in assay [14] it was 3.69. Moreover, the inhibition entry in assay [6] was “Active”. In assay [8], the “topoisomerase 2 inhibition (active/not active)” value is “inactive”. The “topoisomerase 1 inhibition (active/inactive)” value in [13] was “Active”.

For `CN(C)CCCO/N=C1\c2ccccc2-c2nc3c(C(=O)NCCN4CCCC4)cccc3nc21.Cl`, the result in assay [1] was Active. For the same compound, the 50% inhibitory concentration (IC50) in assay [2] turned out to be 7.89 µM; in [5] it was 5.69 µM; in [7] it was 0.45 µM; in [9], 0.82 µM; in [10], 0.68 µM. Moreover, in assay [3], the “inhibition call (active/not active)” value is “Active”. Also, the “Ratio IC50” value in [4] amounted to 11.6; in assay [11] it was 17.53; in [12] it was 1.39; in assay [14] it was 9.62. Also, in [6], the inhibition entry is “Active”. For the same compound, the “topoisomerase 2 inhibition (active/not active)” value in assay [8] was “Active”. In addition, in [13], the “topoisomerase 1 inhibition (active/inactive)” value is “Active”.

Turning to `CN(C)CCCO/N=C1\c2ccccc2-c2nc3c(C(=O)NCCN(C)C)cccc3nc21.Cl`, in assay [1], the outcome was Active. The half-inhibitory concentration (IC50) in assay [2] was found to be 9 µM; in [5], 6.88 µM; in assay [7], 0.67 µM; in assay [9] it was 0.83 µM; in assay [10] it was 0.89 µM. Besides, the “inhibition call (active/not active)” value in [3] is “Active”. Moreover, the “Ratio IC50” value worked out at 10.11 in assay [4], 13.43 in assay [11], 1.31 in assay [12] and 10.84 in assay [14]. Also, in assay [6], the inhibition result was “Active”. The “topoisomerase 2 inhibition (active/not active)” value in assay [8] is “Active”. Also, the “topoisomerase 1 inhibition (active/inactive)” value in [13] was “Active”.

Broadly, the IC50 is the concentration that gives 50% inhibition. A low value points to inhibition by little substance.

The values above are taken from ChEMBL document CHEMBL3758117, “Discovery of indeno[1,2-b]quinoxaline derivatives as potential anticancer agents” (Eur J Med Chem, 2016).
